Sampled rows, rich in hits. Any-hit rate of the full collection: about 1.4%.
STK33 inh: inhibitors of purified STK33 kinase, primary screen, biochemical, ADP-Glo luminescence, homogeneous, cell-free | MBP phosphorylation | inhibition, % at 10 µM | 320,000 tested, 0.073% active | AID 2661, 2010;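 active = inhibition at or above 25%, using the most active replicate where run in duplicate; inactive = inhibition below 25%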
HIV Env fusion: inhibitors of HIV-1 Env-driven cell-cell fusion, primary screen, HeLa-JRFL effector, CEM21 target cells, luciferase. inhibition, % at 12.3 µM. 360,000 tested, 1.1% active. AID 651610, 2012;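 active = mean replicate inhibition score of at least 50 and every replicate individually at or above 50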
GSK3beta inhib: human GSK3beta kinase inhibitors, primary screen, biochemical, cell-free homogeneous, HTS | Glycogen synthase kinase-3 beta (Homo sapiens), P49841 | GST-GSK3beta kinase, ADP-Glo luminescence, 60 min; hits give low values | activity score (negative = inhibition), % at 10 µM | 300,000 tested, 0.038% active | AID 2097, 2009;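 active = more than half of replicate wells score below -50%, meaning over 50% inhibition versus plate controls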
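Assay system: GST-fused GSK3beta enzyme, cell-free / Medium: Tris pH 7.5 buffer with MgCl2, DTT, BSA, heparin / Also added: peptide substrate plus 25 µM ATP (final) / Compound: 10 µM single point / Timing: kinase reaction with compound 60 min at room temperature / Detection: ADP-Glo luminescence / Benchmarks: DMSO neutral wells and GW8510 at 20 µM as positive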
GSK3A inh: blockers of GSK3A enzyme activity – biochemical, luminescence, cell-free homogeneous, HTS, primary screen; inhibition, % at 10 µM; GSK-3 alpha kinase, ADP-Glo luminescence, 60 min; 320,000 tested, 0.1% active; Glycogen synthase kinase-3 alpha (Homo sapiens), P49840;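 active = more than half of replicates show inhibition above 20%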;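 also: GST-tagged GSK-3 alpha with peptide substrate and 25 µM ATP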
GSIS activator: GLuc luminescence reporter in INS-1E cells, primary screen for activators of glucose-dependent secretion of insulin; INS-1E GLuc reporter insulin secretion, 2-3 h; activation, % at 16.6 µM; 370,000 tested, 0.61% active;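 active = lowest replicate activation of at least 40%, so every replicate reaches that level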
CDK5 inh: inhibitors of human CDK5/p35 kinase, primary screen, biochemical, single concentration; Recombinant CDK5/p35, ADP-Glo luminescence, 60 min; inhibition, % at 10 µM; 330,000 tested, 0.01% active; AID 488839, 2010;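 active = highest replicate inhibition of at least 50% and at least 75% of replicates reaching 50%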
Target sequence (Q00535 whole entry, looked up): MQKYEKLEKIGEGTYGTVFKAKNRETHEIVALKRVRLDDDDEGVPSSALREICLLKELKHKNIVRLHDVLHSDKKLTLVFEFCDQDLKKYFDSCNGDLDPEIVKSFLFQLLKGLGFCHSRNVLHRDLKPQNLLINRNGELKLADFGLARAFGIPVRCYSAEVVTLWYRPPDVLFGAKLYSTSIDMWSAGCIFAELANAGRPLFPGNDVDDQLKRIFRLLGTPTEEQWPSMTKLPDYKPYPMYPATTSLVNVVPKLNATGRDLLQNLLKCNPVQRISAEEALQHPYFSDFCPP
Target sequence (Q15078 whole entry, looked up): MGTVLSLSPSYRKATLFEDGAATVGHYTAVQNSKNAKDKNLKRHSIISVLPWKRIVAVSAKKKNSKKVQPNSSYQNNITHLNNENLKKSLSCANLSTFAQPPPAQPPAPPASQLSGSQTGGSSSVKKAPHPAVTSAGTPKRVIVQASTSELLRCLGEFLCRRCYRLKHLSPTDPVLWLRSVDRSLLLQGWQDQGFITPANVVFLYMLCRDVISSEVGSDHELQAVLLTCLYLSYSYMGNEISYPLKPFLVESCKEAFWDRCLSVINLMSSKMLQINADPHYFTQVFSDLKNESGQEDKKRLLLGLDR
Hits are given with their value; i = inactive; ? = inconclusive; nt = no result shown; [ ] = dose if it differs, or a comment.

SMILES	STK33 inh	HIV Env fusion	GSK3beta inhib	GSK3A inh	GSIS activator	CDK5 inh
CC(=O)c1sc(Nc2ccccc2)nc1C	nt	i	nt	nt	i	nt
COc1ccc2c(c1)OC[C@H]1[C@H]2N2C(=O)c3cc(OC)c(OC)cc3NC(=O)[C@@]2(C)[C@H]1c1ccccc1	i	i	nt	i	i	i
COc1ccc(/C(C)=N/NC(=O)Cn2nc([N+](=O)[O-])cc2C)cc1	i	i	i	i	51	i
CSc1ncccc1C(=O)NCCc1ccccc1F	i	i	i	i	72.7	i
Cc1noc(C)c1NC(=O)Nc1cccc2c1O[C@@H](CN(C)Cc1ccc(C(=O)O)cc1)[C@H](C)CN([C@H](C)CO)C2=O	nt	nt	nt	nt	i	nt
CO[C@@H]1CN(C)C(=O)c2cc(NC(C)=O)ccc2OC[C@@H](C)N(Cc2cc(F)ccc2F)C[C@@H]1C	nt	i	nt	nt	i	nt
C[C@@H]1CCCCO[C@@H](CN(C)C(=O)Nc2ccc(C(F)(F)F)cc2)[C@H](C)CN([C@H](C)CO)C(=O)c2cc(NS(=O)(=O)c3ccc(F)cc3)ccc2O1	nt	i	nt	nt	i	nt
C/C=C/c1ccc(OCCN2C(=O)NC(C)(C)C2=O)c(OC)c1	i	nt	i	i	44.0	i
CCOc1ccccc1CNS(=O)(=O)c1cnc[nH]1	i	i	i	i	43.6	i
Cc1cc(C(=O)O)ccc1N=Cc1c(O)ccc2ccccc12	26	i	i	i	i	i
Cc1ccc(NS(=O)(=O)c2cc(C(=O)N(C)C3CCN(C)CC3)ccc2Cl)cc1Cl	i	75.1	nt	i	i	i
Cc1ccccc1S(=O)(=O)N1C[C@@H](O)COC[C@@H]2O[C@H](CC(=O)N3CCOCC3)CC[C@H]21	nt	nt	nt	nt	i	nt
C=CCNC(=S)N/N=C/c1ccc(-c2cc(Cl)ccc2Cl)o1	i	nt	i	i	123.6	i
CCCN1[C@H](C(=O)OC)[C@@H](CO)[C@@H]2Cn3c(ccc(-c4ccncc4)c3=O)[C@@H]21	nt	nt	nt	nt	i	nt
COc1cc2c(cc1OC)C(C)N(C(=S)NC(=O)c1ccccc1)CC2 (configuration not stated)	i	i	i	i	i	i
CCN(CC)c1ccc(NC(=O)CSc2nc3nc(C)cc(C)c3c(=O)[nH]2)cc1	nt	i	i	nt	42	i
O=C(CSc1nnc2n1CCCCC2)NCc1ccccc1	nt	58	nt	nt	nt	nt
Cc1cc(NC(=O)CSCC(=O)N(c2ccc(F)cc2)C(C(=O)NC2CCCCC2)c2ccc(O)c(O)c2)no1 (configuration not stated)	i	?	i	i	i	i
CCOC(=O)N1CCN(S(=O)(=O)c2ccc3c4c(cccc24)C(=O)N3)CC1	i	i	i	i	42	i
O=C(Nc1ccccc1)C1Cc2c(-c3ccccc3Oc3ccccc3)ccnc2O1 (configuration not stated)	nt	i	nt	nt	i	nt
COc1cccc(S(=O)(=O)N(C)C[C@@H]2Oc3cc(C#CCC(C)C)ccc3S(=O)(=O)N([C@@H](C)CO)C[C@@H]2C)c1	nt	85.2[16.7 µM]	nt	nt	i	nt
Cc1ccc(S(=O)(=O)N2C[C@@H]3CCCC[C@@H]3[C@@H](C)[C@H]2c2cn(Cc3ccccc3)c3ccccc23)cc1	nt	63	nt	nt	nt	i
COc1ccc(NC(=O)/C(Cl)=C(/Cl)S(=O)Cc2ccc(Cl)cc2)cn1 (configuration not stated)	nt	i	nt	nt	46	i
C[C@H](CO)N1C[C@H](C)[C@H](CN(C)S(C)(=O)=O)Oc2ccc(NC(=O)Cc3cn(C)c4ccccc34)cc2C1=O	nt	i	nt	nt	i	nt
C=CCSc1nc(=O)n2cccc(C)c2n1	i	nt	i	i	66.7	i
COc1ccc(Nc2nc(N)c(C(=O)c3ccc(OC)cc3)s2)cc1	i	i	-65	77	i	i
CCCCN(Cc1nc2ccccc2c(=O)[nH]1)C(=O)c1nn(C)c(=O)c2ccccc12	nt	i	nt	nt	47	i
COC(=O)C1=C(C)N(Cc2cccc(C(F)(F)F)c2)C(=NCc2ccc3c(c2)OCO3)NC1CCc1ccccc1 (configuration not stated)	nt	i	nt	nt	114.2	nt
Cc1ccc(-c2cnc3c(c2)C(=O)N([C@@H](C)CO)C[C@@H](C)[C@H](CN(C)C(=O)c2cccc(F)c2)O3)cc1	nt	i	nt	nt	i	nt
